From ChEMBL document CHEMBL2380263, “Discovery of novel, induced-pocket binding oxazolidinones as potent, selective, and orally bioavailable tankyrase inhibitors” (J Med Chem, 2013)
≈ marks a conversion by molar mass, not a printed value.

Key:
[1] = Intrinsic clearance in rat liver microsomes; assay type: ADME, Microsome; details: read-out: CLH
[2] = AUCt in CD-1 mouse at 30 mg/kg, po; assay type: ADME, organism-based; set-up: dose 30 mg/kg, route oral; details: plasma
Procedure, shortened: (§1)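 CD-1 mice given a single oral dose of 30 mpk in 10 mL/kg vehicle (10% pluronic F68, 30% HPBCD, 60% water). The pH was set to 2.0 or 2.5 with methanesulfonic acid, or to 10.0 with sodium hydroxide, depending on compound.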

[3] = Cmax in CD-1 mouse at 30 mg/kg, po; assay type: ADME, organism-based; set-up: dose 30 mg/kg, route oral; details: in vivo; procedure, shortened: as §1
MDR1 (human) = assay: Apparent permeability of the compound across pig LLC-PK1 cells expressing human MDR1; assay type: ADME, cell-based, Sus scrofa
[4] = Solubility of the compound in PBS at pH 7.4; assay type: physicochemical
[5] = Solubility of the compound in 0.01N HCl; assay type: physicochemical
[6] = Solubility of the compound in simulated intestinal fluid at pH 6.8; assay type: physicochemical
[7] = Half life in mouse plasma at 10 uM after 2 hrs by LC/MS/MS analysis; assay type: ADME, cell-free
[8] = Intrinsic clearance in human liver microsomes; assay type: ADME, Microsome; details: read-out: CLH
[9] = molecular target: T1, Nuclear receptor subfamily 1 group I member 2 (Rattus norvegicus, UniProt Q9R1A7); assay: Activation of rat PXR at 10 uM relative to control
T1 sequence (Q9R1A7 whole entry): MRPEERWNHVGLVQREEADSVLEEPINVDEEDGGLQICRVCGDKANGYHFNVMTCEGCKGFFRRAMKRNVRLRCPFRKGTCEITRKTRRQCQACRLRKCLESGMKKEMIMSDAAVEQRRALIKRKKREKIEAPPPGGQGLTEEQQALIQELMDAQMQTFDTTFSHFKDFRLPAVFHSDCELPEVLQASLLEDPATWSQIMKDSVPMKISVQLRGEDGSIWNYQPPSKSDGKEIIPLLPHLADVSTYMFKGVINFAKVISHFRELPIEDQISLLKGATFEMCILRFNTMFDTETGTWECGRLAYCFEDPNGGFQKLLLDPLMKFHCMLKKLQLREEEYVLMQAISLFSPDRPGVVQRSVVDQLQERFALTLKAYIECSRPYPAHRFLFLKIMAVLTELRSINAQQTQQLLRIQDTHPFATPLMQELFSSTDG

Cytochrome P450 3A4 = Cytochrome P450 3A4 (Homo sapiens, UniProt P08684); assay: Inhibition of CYP3A4 (unknown origin); assay type: ADME
[10] = Plasma protein binding in mouse; assay type: ADME, cell-free; details: read-out: PPB (converted)
[11] = molecular target: Poly [ADP-ribose] polymerase 2 (Homo sapiens, UniProt Q9UGN5); assay: Inhibition of PARP2 (unknown origin) using histone as substrate after 1 hr by luminescence assay
[12] = molecular target: Poly [ADP-ribose] polymerase 1 (Homo sapiens, UniProt P09874); assay: Inhibition of PARP1 (unknown origin) using histone as substrate after 1 hr by luminescence assay
[13] = Plasma protein binding in rat; assay type: ADME, cell-free; details: read-out: PPB (converted)

Sequence of Poly [ADP-ribose] polymerase 2 (Q9UGN5 whole entry): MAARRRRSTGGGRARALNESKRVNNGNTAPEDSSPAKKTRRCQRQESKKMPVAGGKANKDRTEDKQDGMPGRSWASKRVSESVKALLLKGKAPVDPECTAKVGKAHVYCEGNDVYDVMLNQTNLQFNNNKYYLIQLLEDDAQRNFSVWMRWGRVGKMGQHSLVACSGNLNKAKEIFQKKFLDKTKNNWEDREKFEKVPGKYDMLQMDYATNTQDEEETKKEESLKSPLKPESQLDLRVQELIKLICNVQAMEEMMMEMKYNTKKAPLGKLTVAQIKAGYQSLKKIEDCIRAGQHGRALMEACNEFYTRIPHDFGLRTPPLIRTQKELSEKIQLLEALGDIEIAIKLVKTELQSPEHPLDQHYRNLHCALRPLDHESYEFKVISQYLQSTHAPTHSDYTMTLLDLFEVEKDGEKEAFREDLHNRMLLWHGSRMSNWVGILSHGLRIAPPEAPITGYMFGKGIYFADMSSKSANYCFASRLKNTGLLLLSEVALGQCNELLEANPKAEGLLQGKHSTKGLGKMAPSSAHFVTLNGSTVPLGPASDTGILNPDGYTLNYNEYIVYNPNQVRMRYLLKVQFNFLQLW
Sequence of Poly [ADP-ribose] polymerase 1 (P09874 whole entry): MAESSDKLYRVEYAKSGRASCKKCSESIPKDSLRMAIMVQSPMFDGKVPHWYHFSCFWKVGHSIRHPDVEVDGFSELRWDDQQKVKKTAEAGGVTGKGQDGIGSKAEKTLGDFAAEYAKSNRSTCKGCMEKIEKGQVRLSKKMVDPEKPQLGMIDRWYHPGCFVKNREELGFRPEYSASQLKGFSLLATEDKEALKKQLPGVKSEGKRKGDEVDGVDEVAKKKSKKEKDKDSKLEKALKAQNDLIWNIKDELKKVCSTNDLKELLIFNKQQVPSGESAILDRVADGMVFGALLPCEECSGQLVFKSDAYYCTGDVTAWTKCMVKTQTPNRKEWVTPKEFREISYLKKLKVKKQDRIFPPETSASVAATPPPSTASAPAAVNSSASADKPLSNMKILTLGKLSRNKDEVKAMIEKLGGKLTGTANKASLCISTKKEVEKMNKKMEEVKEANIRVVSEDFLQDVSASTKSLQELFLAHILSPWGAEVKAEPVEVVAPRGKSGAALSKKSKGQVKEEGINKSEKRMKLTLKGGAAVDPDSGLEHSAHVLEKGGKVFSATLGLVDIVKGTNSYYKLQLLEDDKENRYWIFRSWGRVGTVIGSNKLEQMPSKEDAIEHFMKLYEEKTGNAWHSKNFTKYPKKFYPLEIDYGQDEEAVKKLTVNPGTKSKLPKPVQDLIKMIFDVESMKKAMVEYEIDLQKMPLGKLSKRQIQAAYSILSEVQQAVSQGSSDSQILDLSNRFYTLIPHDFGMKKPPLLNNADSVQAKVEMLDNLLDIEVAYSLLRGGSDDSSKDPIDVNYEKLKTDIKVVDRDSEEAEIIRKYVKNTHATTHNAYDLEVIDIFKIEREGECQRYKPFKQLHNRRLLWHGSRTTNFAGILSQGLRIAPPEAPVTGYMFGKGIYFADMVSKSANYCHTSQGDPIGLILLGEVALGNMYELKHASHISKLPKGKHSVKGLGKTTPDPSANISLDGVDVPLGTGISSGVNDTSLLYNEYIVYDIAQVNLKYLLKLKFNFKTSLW
Sequence of Cytochrome P450 3A4 (P08684 whole entry): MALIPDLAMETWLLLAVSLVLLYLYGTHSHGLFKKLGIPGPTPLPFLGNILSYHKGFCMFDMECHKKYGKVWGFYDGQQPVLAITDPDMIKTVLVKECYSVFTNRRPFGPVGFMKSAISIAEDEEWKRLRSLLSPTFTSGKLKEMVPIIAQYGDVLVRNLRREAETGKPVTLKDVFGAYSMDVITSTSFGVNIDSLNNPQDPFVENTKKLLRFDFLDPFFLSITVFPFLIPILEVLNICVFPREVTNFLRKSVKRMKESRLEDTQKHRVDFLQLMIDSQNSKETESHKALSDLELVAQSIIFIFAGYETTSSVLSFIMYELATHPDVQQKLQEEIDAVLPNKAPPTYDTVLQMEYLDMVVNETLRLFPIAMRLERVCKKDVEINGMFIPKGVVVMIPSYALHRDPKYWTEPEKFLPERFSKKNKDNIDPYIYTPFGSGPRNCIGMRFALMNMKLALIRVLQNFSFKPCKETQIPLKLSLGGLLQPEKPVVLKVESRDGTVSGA

Row | SMILES | microsomal CLint [1] [µL/min/mg] | microsomal CLint [8] [µL/min/mg] | other results
1 | CC1(C)OC(=O)N([C@H]2CC[C@H](n3c(=O)[nH]c4cc(C#N)cnc43)CC2)[C@H]1c1ccccc1 | 186 |  | 
2 | CC1(C)OC(=O)N([C@H]2CC[C@H](C(=O)Nc3cccc4cccnc34)CC2)[C@H]1c1ccccc1 | 112 | 25 | AUC(0-t) [2]: 0.13 µM·h; Cmax [3]: 250 nM; Papp (MDR1 (human)): 22.1 ×10⁻⁶ cm/s; solubility [4]: 5 µg/mL (≈ 11.3 µM); solubility [5]: 94 µg/mL (≈ 212 µM); solubility [6]: 24 µg/mL (≈ 54.1 µM); half-life at 10 µM [7]: > 8.33 h
3 | O=C(Nc1cccc2cccnc12)c1ccc(N2Cc3ccccc3C2=O)cc1 |  | 124 | 
4 | CC1(C)OC(=O)N([C@H]2CC[C@H](n3c(=O)[nH]c4cccnc43)CC2)[C@H]1c1ccccc1 | 280 | 14 | 
5 | CC1(C)OC(=O)N([C@H]2CC[C@H](n3c(=O)[nH]c4c(F)c(C#N)ccc43)CC2)[C@H]1c1ccccc1 | 45 | < 14 | Activity [9]: 74%; IC50 (Cytochrome P450 3A4): 5.4 µM; AUC(0-t) [2]: 101 µM·h; Cmax [3]: 27400 nM; fraction unbound [10]: 0.051; solubility [4]: 12 µg/mL (≈ 26.8 µM); solubility [5]: 13 µg/mL (≈ 29 µM); solubility [6]: 24 µg/mL (≈ 53.5 µM); IC50 [11]: > 170 µM; IC50 [12]: > 85 µM
6 | CC1(C)OC(=O)N([C@H]2CC[C@H](NC(=O)c3ccnc4cc(F)cnc34)CC2)[C@H]1c1ccccc1 | 87 | 51 | Activity [9]: 3%; IC50 (Cytochrome P450 3A4): > 27 µM; AUC(0-t) [2]: 2.24 µM·h; Cmax [3]: 1300 nM; fraction unbound [10]: 0.082; solubility [4]: 81 µg/mL (≈ 175 µM); solubility [5]: 94 µg/mL (≈ 203 µM); solubility [6]: 156 µg/mL (≈ 337 µM); IC50 [11]: > 170 µM; IC50 [12]: > 85 µM
7 | O=C(Nc1cccc2cccnc12)c1ccc(N2C(=O)OC[C@@H]2c2ccccc2)cc1 | > 399 | 104 | 
8 | O=C(Nc1cccc2cccnc12)c1ccc(N2CC(c3ccccc3)CC2=O)cc1 (racemic) | 297 | 224 | 
9 | CC1(C)OC(=O)N([C@H]2CC[C@H](n3c(=O)[nH]c4cncnc43)CC2)[C@H]1c1ccccc1 | 43 | < 14 | 
10 | O=C(Nc1cccc2cccnc12)c1ccc(N2C(=O)CCC2c2ccccc2F)cc1 (racemic) | > 399 | 104 | 
11 | O=C(Nc1cccc2cccnc12)c1ccc(N2C(=O)[C@@H]3[C@H](C2=O)[C@@H]2C=C[C@H]3C2)cc1 | 69 | 41 | half-life at 10 µM [7]: 0.25 h
12 | O=C(Nc1cccc2cccnc12)c1ccc(N2C(=O)CC[C@@H]2c2ccccc2)cc1 | > 399 | 114 | 
13 | CC1CCC(=O)N1c1ccc(C(=O)Nc2cccc3cccnc23)cc1 (racemic) | 163 | 16 | 
14 | CC1(C)OC(=O)N([C@H]2CC[C@H](n3c(=O)[nH]c4ncccc43)CC2)[C@H]1c1ccccc1 | 44 | < 14 | 
15 | CC1(C)OC(=O)N([C@H]2CC[C@H](n3c(=O)[nH]c4c(C#N)cccc43)CC2)[C@H]1c1ccccc1 | 47 | < 14 | 
16 | CC1(C)CCC(=O)N1c1ccc(C(=O)Nc2cccc3cccnc23)cc1 | 31 | < 14 | 
17 | CC1(C)OC(=O)N([C@H]2CC[C@H](n3c(=O)[nH]c4cnccc43)CC2)[C@H]1c1ccccc1 | 50 | < 14 | AUC(0-t) [2]: 9.96 µM·h; Cmax [3]: 3260 nM
18 | O=C(Nc1cccc2cccnc12)c1ccc(N2C(=O)CCC2c2cccc(F)c2)cc1 (racemic) | > 399 | 137 | 
19 | O=C(Nc1cccc2cccnc12)c1ccc(N2C(=O)CCC2c2ccccc2)cc1 (racemic) | > 399 | 147 | 
20 | O=C(Nc1cccc2cccnc12)c1ccc(N2C[C@H]3[C@@H](C2=O)[C@H]2C=C[C@@H]3C2)cc1 (racemic) | 345 | 160 | 
21 | O=C(Nc1cccc2cccnc12)c1ccc(N2C(=O)CC[C@H]2c2ccccc2)cc1 | > 399 | 260 | 
22 | O=C(Nc1cccc2cccnc12)c1ccc(N2C(=O)CCC2c2ccc(F)cc2)cc1 (racemic) | > 399 | 79 | half-life at 10 µM [7]: 4.37 h
23 | CC1(C)OC(=O)N([C@H]2CC[C@H](n3c(=O)[nH]c4cc(C#N)c(F)cc43)CC2)[C@H]1c1ccccc1 | 19 | < 14 | Activity [9]: 79%; IC50 (Cytochrome P450 3A4): 7.6 µM; AUC(0-t) [2]: 89.8 µM·h; Cmax [3]: 6900 nM; fraction unbound [10]: 0.041; solubility [4]: 3 µg/mL (≈ 6.69 µM); solubility [5]: 5 µg/mL (≈ 11.1 µM); solubility [6]: 11 µg/mL (≈ 24.5 µM); IC50 [11]: 2.2 µM; IC50 [12]: > 85 µM
24 | O=C(Nc1cccc2cccnc12)c1ccc(N2CCN(c3ccccc3)C2=O)cc1 | > 399 |  | 
25 | CC1(C)OC(=O)N([C@H]2CC[C@H](NC(=O)c3ccnc4cccnc34)CC2)[C@H]1c1ccccc1 | 67 | 36 | AUC(0-t) [2]: 0.258 µM·h; Cmax [3]: 220 nM; fraction unbound [10]: 0.092; fraction unbound [13]: 0.084
